Assay results taken from ChEMBL document CHEMBL1145017, “Synthesis and in vivo antitumor activity of poly(l-glutamic acid) conjugates of 20S-camptothecin” (J Med Chem, 2003).
In brackets after ≈: the same amount, converted by molar mass.

What was measured:
Mus musculus [1] = test: Maximum tolerated dose (MTD) in mice bearing s.c. B-16 Melanomas; assay type: functional
Mus musculus [2] = test: Effect on in Vivo Growth of s.c. B-16 Melanomas in mice measured ad difference of average times for tumors to reach a volume of 500 mm**3 between treatment and control groups at dose of 35 mg/kg; assay type: functional
Mus musculus [3] = test: Effect on in Vivo Growth of s.c. B-16 Melanomas in mice measured ad difference of average times for tumors to reach a volume of 500 mm**3 between treatment and control groups at dose of 48 mg/kg; assay type: functional
Mus musculus [4] = test: Effect on in Vivo Growth of s.c. B-16 Melanomas in mice measured ad difference of average times for tumors to reach a volume of 500 mm**3 between treatment and control groups at dose of 60 mg/kg; assay type: functional
Mus musculus [5] = test: Effect on in Vivo Growth of s.c. B-16 Melanomas in mice measured ad difference of average times for tumors to reach a volume of 500 mm**3 between treatment and control groups at dose of 75 mg/kg; assay type: functional
Mus musculus [6] = test: Effect on in Vivo Growth of s.c. B-16 Melanomas in mice measured ad difference of average times for tumors to reach a volume of 500 mm**3 between treatment and control groups at dose of 41 mg/kg; assay type: functional
[7] = Aqueous solubility was measured; assay type: physicochemical
How it was run: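 Conjugate dissolved in aqueous Na₂HPO₄ (0.1 M, pH 7.4) at 37 °C; solubility expressed as mg of conjugate per mL.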

Mus musculus [8] = species on record: Mus musculus; test: Maximum tolerated dose (MTD) in mice; assay type: functional
Mus musculus [9] = test: Effect on in Vivo Growth of s.c. HT-29 […] in mice measured ad difference of average times for tumors to reach a volume of 500 mm**3 between treatment and control groups at dose of 24 mg/kg; assay type: functional
How it was run: (§1)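 Athymic nude mice bearing human HT-29 colon or NCI-H460 lung carcinoma cells were given a single bolus ip injection, dosed as mg CPT equivalent/kg. Endpoint was TGD in days, the difference in mean time to reach 500 mm³ tumor volume between treated and control groups. Student's t-test vs vehicle.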

Mus musculus [10] = test: Effect on in Vivo Growth of s.c. HT-29 […] in mice measured ad difference of average times for tumors to reach a volume of 500 mm**3 between treatment and control groups at dose of 28 mg/kg; assay type: functional; how it was run: as §1
Mus musculus [11] = test: Effect on in Vivo Growth of s.c. HT-29 […] in mice measured ad difference of average times for tumors to reach a volume of 500 mm**3 between treatment and control groups at dose of 20 mg/kg; assay type: functional
How it was run: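 Athymic nude mice bearing human HT-29 colon carcinoma cells got a single bolus ip injection of conjugate, dosed in mg CPT equivalent/kg. Tumor growth delay (days) is the difference in average time for tumors to reach 500 mm³ between treated and control groups. Significance was tested by Student's t-test against vehicle.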

**Q.** With `CC[C@@]1(OC(=O)CCCOC(=O)CC[C@H](N)C(=O)O)C(=O)OCc2c1cc1n(c2=O)Cc2cc3ccccc3nc2-1` as the compound, how does the MTD (Mus musculus [1]) read?
**A.** ~35 (mg of CPT) kg-1

**Q.** And the TGD (Mus musculus [2])?
**A.** 3 days

**Q.** For `CC[C@@]1(OC(=O)CNC(=O)CC[C@H](N)C(=O)O)C(=O)OCc2c1cc1n(c2=O)Cc2cc3ccccc3nc2-1`, which MTD (Mus musculus [1]) is on record?
**A.** ~40 (mg of CPT) kg-1

**Q.** And the TGD (Mus musculus [2])?
**A.** 2 days

**Q.** For `CC[C@@]1(OC(=O)CC[C@H](N)C(=O)O)C(=O)OCc2c1cc1n(c2=O)Cc2cc3ccccc3nc2-1`, which MTD (Mus musculus [1]) is on record?
**A.** >=48 (mg of CPT) kg-1

**Q.** And the TGD (Mus musculus [3])?
**A.** 4 days

**Q.** Which results are given for `CC[C@@]1(OC(=O)CCCNC(=O)CC[C@H](N)C(=O)O)C(=O)OCc2c1cc1n(c2=O)Cc2cc3ccccc3nc2-1`?
**A.** MTD (Mus musculus [1]): >=60 (mg of CPT) kg-1; TGD (Mus musculus [4]): 1 days

**Q.** What does the source list for `CC[C@@]1(OC(=O)COC(=O)CC[C@H](N)C(=O)O)C(=O)OCc2c1cc1n(c2=O)Cc2cc3ccccc3nc2-1`?
**A.** MTD (Mus musculus [1]): >=75 (mg of CPT) kg-1; TGD (Mus musculus [5]): 4 days

**Q.** For `CC[C@@]1(OC(=O)CCC(NC(=O)CC[C@H](N)C(=O)O)C(=O)O)C(=O)OCc2c1cc1n(c2=O)Cc2cc3ccccc3nc2-1` (stereo not given in full), which MTD (Mus musculus [1]) is on record?
**A.** >=41 (mg of CPT) kg-1

**Q.** What about the TGD (Mus musculus [6]) of the same compound?
**A.** 1 days

**Q.** Which results are given for `CC[C@@]1(OC(=O)CNC(=O)CNC(=O)CNC(=O)CC[C@H](N)C(=O)O)C(=O)OCc2c1cc1n(c2=O)Cc2cc3ccccc3nc2-1`?
**A.** solubility [7]: 33 mg/mL (≈ 50.9 mM); MTD (Mus musculus [8]): <34 (mg of CPT) kg-1; TGD (Mus musculus [9]): 7 days

**Q.** For `CC[C@@]1(OC(=O)CNC(=O)CNC(=O)CC[C@H](N)C(=O)O)C(=O)OCc2c1cc1n(c2=O)Cc2cc3ccccc3nc2-1`, which solubility [7] is on record?
**A.** 34 mg/mL (≈ 57.5 mM)

**Q.** And the MTD (Mus musculus [8])?
**A.** >=28 (mg of CPT) kg-1

**Q.** What about the TGD (Mus musculus [10]) of the same compound?
**A.** 4 days

**Q.** With `CC[C@@]1(O)C(=O)OCc2c1cc1n(c2=O)Cc2cc3ccccc3nc2-1` [CAMPTOTHECIN] as the compound, how does the TGD (Mus musculus [11]) read?
**A.** 17 days

**Q.** What about the MTD (Mus musculus [8]) of the same compound?
**A.** ~20 (mg of CPT) kg-1
